{"source": "ChEMBL document CHEMBL4354826", "about": "“Structure-Based Discovery of SD-36 as a Potent, Selective, and Efficacious PROTAC Degrader of STAT3 Protein” (J Med Chem, 2019)", "key": {"[1]": {"test": "Antiproliferative activity against human MOLM16 cells assessed as reduction in cell viability incubated for 4 days by cell-titer glo luminescent assay", "assay_type": "functional, cell-based", "details": "MOLM16, 96 h", "method_in_brief": "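Viability assay: cells incubated with serially diluted compounds for 4 days, viability read by CellTiter-Glo luminescence; IC50 from concentration–response.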"}, "[2]": {"target": "Signal transducer and activator of transcription 3 (Homo sapiens, UniProt P40763)", "sequence (P40763 whole entry, the tested form may be a part)": "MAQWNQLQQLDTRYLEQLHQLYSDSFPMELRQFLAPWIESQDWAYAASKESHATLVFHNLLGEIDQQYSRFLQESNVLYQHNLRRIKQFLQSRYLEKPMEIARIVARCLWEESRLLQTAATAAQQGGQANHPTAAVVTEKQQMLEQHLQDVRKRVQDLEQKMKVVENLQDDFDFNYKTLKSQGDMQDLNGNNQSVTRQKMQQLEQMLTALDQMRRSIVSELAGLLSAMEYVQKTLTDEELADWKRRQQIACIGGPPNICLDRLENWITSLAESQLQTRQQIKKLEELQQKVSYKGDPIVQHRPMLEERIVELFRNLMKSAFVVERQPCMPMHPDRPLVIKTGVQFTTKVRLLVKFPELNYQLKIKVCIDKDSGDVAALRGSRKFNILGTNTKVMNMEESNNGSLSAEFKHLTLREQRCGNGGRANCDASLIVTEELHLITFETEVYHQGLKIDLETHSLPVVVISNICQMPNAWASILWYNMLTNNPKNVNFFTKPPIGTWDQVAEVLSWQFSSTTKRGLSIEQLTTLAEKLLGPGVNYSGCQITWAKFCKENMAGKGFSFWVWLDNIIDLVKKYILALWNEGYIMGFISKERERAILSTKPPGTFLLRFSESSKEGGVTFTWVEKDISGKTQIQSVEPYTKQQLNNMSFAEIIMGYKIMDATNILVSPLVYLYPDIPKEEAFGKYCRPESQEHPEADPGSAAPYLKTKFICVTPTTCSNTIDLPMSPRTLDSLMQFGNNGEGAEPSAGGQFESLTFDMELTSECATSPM", "test": "Binding affinity to recombinant human His/SUMO-tagged STAT3 (127 to 688 residues) expressed in Escherichia coli Rosetta (DE3) incubated for 1 hr by fluorescence polarization assay"}, "[3]": {"target": "Protein cereblon/Signal transducer and activator of transcription 6 (Homo sapiens) (UniProt P42226+Q96SW2)", "sequence (P42226 2-847 limits assumed)": "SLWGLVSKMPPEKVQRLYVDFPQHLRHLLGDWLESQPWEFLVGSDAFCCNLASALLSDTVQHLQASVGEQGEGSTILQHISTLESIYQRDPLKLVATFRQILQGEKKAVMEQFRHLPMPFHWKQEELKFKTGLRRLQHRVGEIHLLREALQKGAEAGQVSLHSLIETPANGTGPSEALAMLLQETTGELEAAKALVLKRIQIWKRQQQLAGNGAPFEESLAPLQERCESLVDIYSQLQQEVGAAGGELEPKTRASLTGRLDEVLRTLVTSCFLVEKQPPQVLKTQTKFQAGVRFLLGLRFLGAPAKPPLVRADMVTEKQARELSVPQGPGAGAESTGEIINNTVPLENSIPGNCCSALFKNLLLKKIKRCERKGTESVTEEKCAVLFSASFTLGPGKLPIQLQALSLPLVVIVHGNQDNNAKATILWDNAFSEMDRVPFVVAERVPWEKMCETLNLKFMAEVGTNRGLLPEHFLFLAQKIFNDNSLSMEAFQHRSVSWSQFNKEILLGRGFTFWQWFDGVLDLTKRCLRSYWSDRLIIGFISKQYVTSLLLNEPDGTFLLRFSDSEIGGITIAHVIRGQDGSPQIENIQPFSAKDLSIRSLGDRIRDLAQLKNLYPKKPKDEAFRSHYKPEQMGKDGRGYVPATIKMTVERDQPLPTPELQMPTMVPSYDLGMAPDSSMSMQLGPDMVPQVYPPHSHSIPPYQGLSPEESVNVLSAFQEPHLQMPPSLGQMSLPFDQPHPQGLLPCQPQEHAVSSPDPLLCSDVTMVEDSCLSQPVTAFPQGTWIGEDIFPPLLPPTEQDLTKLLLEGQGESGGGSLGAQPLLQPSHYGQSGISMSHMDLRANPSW", "sequence (Q96SW2 whole entry partner)": "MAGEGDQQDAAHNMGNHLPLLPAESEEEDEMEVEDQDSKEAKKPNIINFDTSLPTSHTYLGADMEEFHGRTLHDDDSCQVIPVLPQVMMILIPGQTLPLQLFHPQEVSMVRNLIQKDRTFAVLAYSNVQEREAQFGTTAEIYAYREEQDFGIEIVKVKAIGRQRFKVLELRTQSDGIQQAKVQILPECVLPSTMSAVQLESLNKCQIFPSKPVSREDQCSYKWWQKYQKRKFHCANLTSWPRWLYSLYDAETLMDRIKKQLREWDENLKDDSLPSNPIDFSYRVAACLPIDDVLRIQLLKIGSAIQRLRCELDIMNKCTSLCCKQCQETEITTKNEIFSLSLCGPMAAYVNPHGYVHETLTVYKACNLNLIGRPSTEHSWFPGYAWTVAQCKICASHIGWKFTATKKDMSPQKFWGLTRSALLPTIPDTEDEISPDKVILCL", "test": "Protac activity at CRBN/STAT6 in human MOLM16 cells assessed as degradation of STAT6 at 0.01 to 10 uM incubated for 4 hrs by Western blot analysis", "assay_type": "cell-based", "method_in_brief": "(§1)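 Molm-16 cells treated 4 h with test compound at 0.01–10 μM, or control compounds at 10 μM. Lysates separated by SDS–PAGE, transferred to PVDF, blocked 1 h in 5% blocker/TBST, probed for each STAT protein, and detected by chemiluminescence.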"}, "[4]": {"target": "Protein cereblon/Signal transducer and activator of transcription 2 (Homo sapiens) (UniProt Q96SW2+P52630)", "sequence (P52630 whole entry, looked up)": "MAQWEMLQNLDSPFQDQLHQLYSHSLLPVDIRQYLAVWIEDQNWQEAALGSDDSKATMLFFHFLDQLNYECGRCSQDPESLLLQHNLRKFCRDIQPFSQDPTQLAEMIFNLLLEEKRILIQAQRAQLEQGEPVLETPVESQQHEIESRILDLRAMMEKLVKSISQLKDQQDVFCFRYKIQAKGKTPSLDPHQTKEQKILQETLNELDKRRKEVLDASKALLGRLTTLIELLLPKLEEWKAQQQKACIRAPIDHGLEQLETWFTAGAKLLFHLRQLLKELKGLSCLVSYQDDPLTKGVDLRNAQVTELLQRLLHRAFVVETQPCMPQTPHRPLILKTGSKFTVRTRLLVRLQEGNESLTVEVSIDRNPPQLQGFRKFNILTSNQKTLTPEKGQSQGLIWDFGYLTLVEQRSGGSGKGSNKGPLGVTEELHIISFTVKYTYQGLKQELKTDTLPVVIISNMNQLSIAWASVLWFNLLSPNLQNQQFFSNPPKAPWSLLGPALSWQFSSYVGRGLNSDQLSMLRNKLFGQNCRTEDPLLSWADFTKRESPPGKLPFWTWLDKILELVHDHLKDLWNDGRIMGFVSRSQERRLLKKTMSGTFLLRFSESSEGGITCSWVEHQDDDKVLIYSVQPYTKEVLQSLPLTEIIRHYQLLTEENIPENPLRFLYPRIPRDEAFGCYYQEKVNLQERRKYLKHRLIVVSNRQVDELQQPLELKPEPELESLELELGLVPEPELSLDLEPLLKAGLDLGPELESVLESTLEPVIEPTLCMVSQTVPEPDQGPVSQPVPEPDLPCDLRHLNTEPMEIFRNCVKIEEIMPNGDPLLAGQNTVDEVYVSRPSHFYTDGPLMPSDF", "sequence (Q96SW2 whole entry, looked up)": "as the sequence (Q96SW2 whole entry partner) above", "test": "Protac activity at CRBN/STAT2 in human MOLM16 cells assessed as degradation of STAT2 at 0.01 to 10 uM incubated for 4 hrs by Western blot analysis", "assay_type": "cell-based", "method_in_brief": "as §1"}, "[5]": {"target": "Protein cereblon/Signal transducer and activator of transcription 3 (Homo sapiens, UniProt P40763+Q96SW2)", "sequence (P40763 whole entry)": "as the sequence (P40763 whole entry, the tested form may be a part) above", "sequence (Q96SW2 whole entry)": "as the sequence (Q96SW2 whole entry partner) above", "test": "Protac activity at CRBN/STAT3 in human SUDHL1 cells assessed as degradation of STAT3 incubated for 16 hrs by Western blot analysis", "assay_type": "cell-based"}, "[6]": {"target": "Protein cereblon/Signal transducer and activator of transcription 1-alpha/beta (Homo sapiens) (UniProt P42224+Q96SW2)", "test": "Protac activity at CRBN/STAT1 in human SUDHL1 cells assessed as degradation of STAT1 at 0.01 to 10 uM incubated for 18 hrs by Western blot analysis", "assay_type": "cell-based", "method_in_brief": "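SU-DHL-1 cells treated 18 h with test compound at 0.01–10 μM, or control compounds at 10 μM. Lysates separated by SDS–PAGE, transferred to PVDF, blocked 1 h in 5% blocker/TBST, probed for each STAT protein, and detected by chemiluminescence.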"}, "Homo sapiens": {"organism": "Homo sapiens", "test": "Selectivity index, ratio of protac activity at CRBN/STAT1 in human SUDHL1 cells to protac activity at CRBN/STAT3 in human SUDHL1 cells", "assay_type": "cell-based", "method_in_brief": "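SU-DHL-1 cells treated 18 h with compound at 0.01–10 μM, or controls at 10 μM. Immunoblotting used SDS–PAGE, PVDF transfer, 1 h block in 5% blocker/TBST, primary and secondary antibodies and chemiluminescence. Levels of other STAT family members compared with STAT3 to express degradation selectivity.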"}}, "note": "Activity calls are given as the source filed them. The rule behind the calls is not given here.", "data": [{"smiles": "NC(=O)CC[C@H](NC(=O)[C@@H]1CC[C@@H]2CCN(C(=O)CCCCCC#Cc3cccc4c3CN(C3CCC(=O)NC3=O)C4=O)C[C@H](NC(=O)c3cc4cc(C(F)(F)P(=O)(O)O)ccc4[nH]3)C(=O)N21)C(=O)NC(c1ccccc1)c1ccccc1", "note": "(some centres not stated)", "values": [{"measurement": "IC50", "setting": "[1]", "result": 13, "unit": "nM"}, {"measurement": "Kd", "setting": "[2]", "result": 44, "unit": "nM"}, {"measurement": "Activity", "setting": "[3]", "result": "inactive"}, {"measurement": "Activity", "setting": "[4]", "result": "inactive"}, {"measurement": "DC50", "setting": "[5]", "result": 28, "unit": "nM"}, {"measurement": "Activity", "setting": "[6]", "result": "inactive"}, {"measurement": "Ratio", "setting": "Homo sapiens", "result": "> 100"}]}]}
